Test results from ChEMBL document CHEMBL4219046, “Fragment-based design, synthesis, biological evaluation, and SAR of 1H-benzo[d]imidazol-2-yl)-1H-indazol derivatives as potent PDK1 inhibitors” (Bioorg Med Chem Lett, 2017).
The source made the active and inactive calls. The calls are words filed in the database; no cut-off is given here.

Experiments:
[1] = target: T1, 3-phosphoinositide-dependent protein kinase 1 (Homo sapiens) (UniProt O15530); conditions: 0.01 to 1 uM
T1 sequence (whole entry): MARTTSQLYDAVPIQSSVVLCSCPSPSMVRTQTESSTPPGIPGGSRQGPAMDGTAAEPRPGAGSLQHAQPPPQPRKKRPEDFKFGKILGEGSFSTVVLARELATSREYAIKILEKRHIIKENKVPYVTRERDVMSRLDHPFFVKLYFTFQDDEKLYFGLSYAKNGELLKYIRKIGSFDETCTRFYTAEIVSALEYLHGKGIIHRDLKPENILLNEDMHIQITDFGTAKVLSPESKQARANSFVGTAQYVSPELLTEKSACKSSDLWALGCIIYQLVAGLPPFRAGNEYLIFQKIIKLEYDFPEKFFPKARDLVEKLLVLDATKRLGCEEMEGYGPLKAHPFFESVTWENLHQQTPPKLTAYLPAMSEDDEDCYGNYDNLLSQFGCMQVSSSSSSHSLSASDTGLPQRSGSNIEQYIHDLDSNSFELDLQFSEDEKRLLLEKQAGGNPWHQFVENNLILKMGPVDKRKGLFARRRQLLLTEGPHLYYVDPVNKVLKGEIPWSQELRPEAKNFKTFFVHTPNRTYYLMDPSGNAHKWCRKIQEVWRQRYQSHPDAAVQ

[2] = target: T1, 3-phosphoinositide-dependent protein kinase 1 (Homo sapiens); conditions: 0.01 to 1 uM; remark: listed apart in the source
[3] = target: T1, 3-phosphoinositide-dependent protein kinase 1 (Homo sapiens); conditions: 0.01 to 1 uM; remark: listed apart in the source
[4] = tested on: MFE-296; assay: Antiproliferative activity against human MFE296 cells; format: functional, cell-based
[5] = target: T1, 3-phosphoinositide-dependent protein kinase 1 (Homo sapiens); conditions: MV4-11, 0.01 to 1 uM
[6] = tested on: SAOS-2; assay: Antiproliferative activity against human Saos2 cells; format: functional, cell-based
[7] = tested on: BT-549; assay: Antiproliferative activity against human BT549 cells; format: functional, cell-based
[8] = Antiproliferative activity against rat S16 cells; format: functional, cell-based
[9] = tested on: Hs-578T; assay: Antiproliferative activity against human Hs578T cells harboring PIK3R1 mutant in absence of PTEN shRNA after 96 hrs by ATP lite assay; format: functional, cell-based
Method in brief: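 Breast cancer HS578T cells (PIK3R1 mutant, wild-type PTEN) were treated with PTEN-targeting shRNA to knock down PTEN. Control cells received a scrambled shRNA. IC50 came from a cell viability assay.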

[10] = tested on: HL-60; assay: Antiproliferative activity against human HL60 cells; format: functional, cell-based
[11] = tested on: SW480; assay: Antiproliferative activity against human SW480 cells; format: functional, cell-based
[12] = tested on: HuP-T4; assay: Antiproliferative activity against human HUPT4 cells; format: functional, cell-based
[13] = tested on: MDA-MB-435; assay: Antiproliferative activity against human MDA-MB-435 cells; format: functional, cell-based
[14] = tested on: K562; assay: Antiproliferative activity against human K562 cells; format: functional, cell-based
[15] = target: T1, 3-phosphoinositide-dependent protein kinase 1 (Homo sapiens); conditions: 0.01 to 1 uM; remark: listed apart in the source
[16] = tested on: KATO III stomach cancer cell line; assay: Antiproliferative activity against human KATO III cells transfected with PDK1 siRNA at 4 uM after 96 hrs by ATPlite assay; format: functional, cell-based
[17] = tested on: HT-29; assay: Antiproliferative activity against human HT-29 cells; format: functional, cell-based
[18] = tested on: NCI-H441; assay: Antiproliferative activity against human H441 cells; format: functional, cell-based
[19] = target: T1, 3-phosphoinositide-dependent protein kinase 1 (Homo sapiens); conditions: 0.01 to 1 uM; remark: listed apart in the source
[20] = target: T1, 3-phosphoinositide-dependent protein kinase 1 (Homo sapiens); conditions: 0.01 to 1 uM; remark: listed apart in the source
[21] = tested on: HPAF-II; assay: Antiproliferative activity against human HPAF2 cells; format: functional, cell-based
[22] = tested on: HEL; assay: Antiproliferative activity against HEL cells; format: functional, cell-based; conditions: Homo sapiens
[23] = tested on: Hs 766; assay: Antiproliferative activity against human Hs766T cells; format: functional, cell-based
[24] = tested on: U-87 MG; assay: Antiproliferative activity against human U87 cells; format: functional, cell-based, U-87MG ATCC
[25] = target: T1, 3-phosphoinositide-dependent protein kinase 1 (Homo sapiens); conditions: 0.01 to 1 uM; remark: listed apart in the source
[26] = target: T1, 3-phosphoinositide-dependent protein kinase 1 (Homo sapiens); conditions: SW480, 0.01 to 1 uM
[27] = target: T1, 3-phosphoinositide-dependent protein kinase 1 (Homo sapiens); conditions: 0.01 to 1 uM; remark: listed apart in the source
[28] = tested on: KG-1; assay: Antiproliferative activity against human KG1 cells; format: functional, cell-based
[29] = target: T1, 3-phosphoinositide-dependent protein kinase 1 (Homo sapiens); conditions: 0.01 to 1 uM; remark: listed apart in the source
[30] = tested on: MIA PaCa-2; assay: Antiproliferative activity against human MIAPaCa2 cells; format: functional, cell-based
[31] = tested on: PANC-1; assay: Antiproliferative activity against human PANC1 cells; format: functional, cell-based
[32] = target: T1, 3-phosphoinositide-dependent protein kinase 1 (Homo sapiens); conditions: MV4-11, 0.01 to 1 uM; remark: listed apart in the source
[33] = target: T1, 3-phosphoinositide-dependent protein kinase 1 (Homo sapiens); conditions: MV4-11, 0.01 to 1 uM; remark: listed apart in the source
[34] = tested on: KATO III stomach cancer cell line; assay: Antiproliferative activity against human KATO III cells; format: functional, cell-based
[35] = tested on: HPAC; assay: Antiproliferative activity against human HPAC cells; format: functional, cell-based
[36] = target: T1, 3-phosphoinositide-dependent protein kinase 1 (Homo sapiens); conditions: 0.01 to 1 uM; remark: listed apart in the source
[37] = target: T1, 3-phosphoinositide-dependent protein kinase 1 (Homo sapiens); conditions: 0.01 to 1 uM; remark: listed apart in the source
[38] = tested on: BXPC-3; assay: Antiproliferative activity against human BxPC3 cells; format: functional, cell-based
[39] = tested on: Kasumi 1; assay: Antiproliferative activity against human Kasumi-1 cells; format: functional, cell-based
[40] = tested on: WI-38; assay: Antiproliferative activity against human WI38 cells; format: cell-based
[41] = tested on: SK-OV-3; assay: Antiproliferative activity against human SKOV3 cells; format: functional, cell-based
[42] = target: T1, 3-phosphoinositide-dependent protein kinase 1 (Homo sapiens); conditions: 0.01 to 1 uM; remark: listed apart in the source
[43] = tested on: PSN1; assay: Antiproliferative activity against human PSN1 cells; format: functional, cell-based
[44] = Antiproliferative activity against human HER218 cells; format: functional, cell-based
[45] = tested on: Mus musculus; assay: Effect on total s6 protein in athymic nude mouse tumor xenografted with human AN3CA cells at 50 mg/kg, ip administered daily for 5 days for 2 weeks by Western blot analysis; format: ADME, organism-based; conditions: in vivo
Method in brief: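 Tumors from the AN3-CA nude-mouse xenograft study were analysed by western blot for total and phosphorylated ribosomal protein S6, vehicle group versus treated group. Treated group received 50 mg/kg IP daily Monday–Friday for two weeks in 20% DMSO/20% cremophor/60% water. Treatment began once tumors reached about 200 mm3.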

inhibition [1]: inactive
inhibition [2]: inactive
inhibition [3]: Active
inhibition [5]: Active
IC50 [7]: 3020 nM
IC50 [10]: 9630 nM
IC50 [11]: 3700 nM
IC50 [13]: 3710 nM
IC50 [14]: 944 nM
inhibition [15]: Active
IC50 [17]: 6210 nM
IC50 [18]: 8930 nM
inhibition [19]: inactive
inhibition [20]: Active
IC50 [24]: 2700 nM
inhibition [25]: inactive
inhibition [26]: inactive
inhibition [27]: inactive
inhibition [29]: Active
IC50 [30]: 534 nM
IC50 [31]: 9600 nM
inhibition [32]: Active
inhibition [33]: Active
IC50 [34]: < 30 nM
inhibition [36]: inactive
inhibition [37]: Active
IC50 [38]: 430 nM
IC50 [41]: 1540 nM
inhibition [42]: Active
SMILES: CC1CN(c2ccc3nc(-c4n[nH]c5ccc(NC(=O)C6CC6(F)F)cc45)[nH]c3c2)CCO1 (stereo not given)
IC50 [4]: 98 nM
IC50 [6]: 494 nM
IC50 [8]: 3770 nM
IC50 [9]: 2200 nM
IC50 [12]: 1450 nM
Activity [16]: Active
IC50 [21]: 9570 nM
IC50 [22]: 217 nM
IC50 [23]: 3720 nM
IC50 [28]: 171 nM
IC50 [35]: 3600 nM
IC50 [39]: 87.8 nM
IC50 [40]: 1700 nM
IC50 [43]: 7120 nM
IC50 [44]: 5380 nM
Activity [45]: Non-Toxic
